The source made the active and inactive calls.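 The calls were made as follows: active = mean EC50 of 20 µM or lower; inactive = the rest.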
molecular target: CHO-CHOP luciferase reporter, UPR apoptotic arm activation; assay: CHOP luciferase reporter activation in CHO cells – cell-based, CHO-CHOP line, luminescence, set 2, SAR follow-up (AID 588594)
Summary of the method: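 Assay system: CHO-CHOP cells with stable CHOP-driven luciferase reporter (PERK-eIF2a-CHOP arm); quantity: 500 cells/well; compound dosing: dose-response series, DMSO ≤1%; times: seeding 16-18 h before compounds, 6 h exposure at 37 °C; technique: Steady-Glo luminescence; controls: high tunicamycin 10 µg/mL, low DMSO alone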

| EC50 | SMILES |
| --- | --- |
| 0.739 µM | O=C(Nc1ccc(S(=O)(=O)N2CCC(Cl)CC2)cc1)c1ccc([N+](=O)[O-])o1 |
| 0.774 µM | O=C(Nc1ccc(S(=O)(=O)N2CCC(F)CC2)cc1)c1ccc([N+](=O)[O-])o1 |
| 5.59 µM | O=C(Nc1nc2ccc(F)c(F)c2s1)c1ccccn1 |
| 1.36 µM | CC1CN(S(=O)(=O)c2ccc(NC(=O)c3ccc([N+](=O)[O-])o3)cc2)CC(C)O1 (stereo not drawn) |
| 0.676 µM | CC(C)(C)C1CCN(S(=O)(=O)c2ccc(NC(=O)c3ccc([N+](=O)[O-])o3)cc2)CC1 |
| 8.28 µM | O=C(Nc1nc2cc(F)c(F)cc2s1)c1ccccn1 |
| 6.87 µM | O=C(Nc1nc2cc(F)cc(F)c2s1)c1ccccn1 |
| 9.88 µM | O=C(Nc1nc2c(F)c(F)ccc2s1)c1ccccn1 |
| 1.19 µM | O=C(Nc1ccc(S(=O)(=O)C2CCOCC2)cc1)c1ccc([N+](=O)[O-])o1 |
| 5.99 µM | O=C(Nc1nc2ccc(Cl)cc2s1)c1ccccn1 |
| 7 µM | O=C(Nc1nc2cccc(F)c2s1)c1ccccn1 |
| 6.65 µM | O=C(Nc1nc2c(F)ccc(F)c2s1)c1ccccn1 |
| 0.732 µM | O=C(Nc1ccc(S(=O)(=O)N2CCC3(CCCCC3)CC2)cc1)c1ccc([N+](=O)[O-])o1 |
| > 80 µM (inactive) | CC1(C)CCN(S(=O)(=O)c2ccc(NC(=O)c3ccc(C(F)(F)F)o3)cc2)CC1 |
| > 80 µM (inactive) | CC1(C)CCN(S(=O)(=O)c2ccc(NC(=O)c3cccc([N+](=O)[O-])c3)cc2)CC1 |
| 7.13 µM | O=C(Nc1nc2cc(F)ccc2s1)c1ccccn1 |
| > 77.5 µM (inactive) | Cn1c([N+](=O)[O-])cnc1C(=O)Nc1ccc(S(=O)(=O)N2CCC(C)(C)CC2)cc1 |
| 4.68 µM | O=C(Nc1nc2ccc(C(F)(F)F)cc2s1)c1ccccn1 |
